Measured values published in PubChem BioAssay AID623981 (Broad Institute, 2012).
“And” between values parts separate entries of the source, which are not always exact repeats. Equal values may be shown once. The source made the active and inactive calls.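 Rule for the calls: active = compounds lowering growth signal whose fitted half-effect dose is at most twice their top tested dose; inconclusive = flat fit with moderate inhibition, or poor curve fit; inactive = the rest.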

Test system: not listed separately
Assay: C. albicans CaCi-2 growth inhibitors, compound alone – CaCi-2 strain, dry powder, plate reader, set 3, dose response (AID 623981)
Conditions: C. albicans CaCi-2 growth, Alamar Blue fluorescence, 48 h; at 3 µM (top of the series)
How it was run: (§1)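 System: fluconazole-resistant Candida albicans strain CaCi-2. Quantity: fungal inoculum at starting A600 of 0.00015. Medium: MOPS-buffered RPMI 1640 plus uridine, glucose, Pen/Strep. Times: 48 h at 37 °C, humidified, plus 2 h stain. Technique: Alamar Blue fluorescence. Controls: amphotericin 10 µM as positive control.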
In the case of C/C=C/[C@@H]1[C@H]2C[C@@H](C)CC[C@@H]2C(C)=C[C@H]1C(=O)c1c(O)c(-c2ccc(O)cc2)c[nH]c1=O, the activity change, negative = inhibition is reported as 47.9% (inactive).

Test system: C. albicans CaCi-2 growth, Alamar Blue fluorescence, 48 h
Assay: as above
Conditions: not given
How it was run: as §1
With CCOC(=O)N1C(=O)C2(CCCCC2)N(c2ccccc2)C1=S the AC50 was 697 nM.
Compound CCOC(=O)N1C(=O)C2(CCCCC2)N(c2cccc(C)c2)C1=S has an AC50 of 1260 nM.
For CCOC(=O)N1C(=O)C2(CCCCC2)N(c2ccc(C#N)cc2)C1=S, the AC50 was 307 nM.
In the case of CC1/C=C/C=C\C=C\C=C\C=C\C=C\C=C\C(O[C@H]2OC(C)C(O)C(N)C2O)CC2OC(O)(CC(O)CC(O)C(O)CCC(O)CC(O)CC(=O)OC(C)C(C)C1O)CC(O)C2C(=O)O (stereo partly drawn), the AC50 is reported as 92.3 nM.
With CCOC(=O)N1C(=O)C2(CCCCC2)N(c2ccc(Cl)cc2)C1=S the AC50 was 221 nM.
CCOC(=O)N1C(=O)C2(CCCCC2)N(c2ccc(F)cc2)C1=S showed an AC50 of 150 nM.
For CCOC(=O)N1C(=O)C2(CCCCC2)N(c2ccc(C)cc2)C1=S, the AC50 was 2740 nM and 3070 nM.
